Laboratory results: ChEMBL document CHEMBL1667841, “Furoxan nitric oxide donor coupled chrysin derivatives: synthesis and vasculoprotection” (Bioorg Med Chem Lett, 2011)
pIC50: −log10 of the molar value.

Legend:
[1] = molecular target: Aldo-keto reductase family 1 member B1 (Homo sapiens, UniProt P15121); experiment: Inhibition of aldose reductase by spectrophotometric analysis
[2] = Induction of NO release in phosphate buffered saline of pH 7.4 at 10^-4 M after 1 hr by Griess assay in presence of L-cysteine; format: physicochemical; settings: buffer, pH 7.4, 1 h, 100 µM
Outline: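 Compound at 10^-4 M final in 1:1 v/v 50 mM PBS (pH 7.4)/MeOH containing 5 × 10^-4 M L-cysteine, 1 h at 37 °C; mixture treated with Griess reagent, 10 min at room temperature, absorbance 540 nm. Nitrite quantified against sodium nitrite standards (10–80 nmol/mL); expressed as % of theoretical 1 mol NO/mol compound, n = 3.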

[3] = Inhibition of advanced glycation end product formation in phosphate buffered saline at pH 7.4 after 14 days by fluorospectrophotometry; format: physicochemical

| Compound | pIC50 [1] | Activity [2] [%] | pIC50 [3] |
| --- | --- | --- | --- |
| CC(=O)Oc1cc(OCC(=O)OCc2c(-c3ccccc3)no[n+]2[O-])cc2oc(-c3ccccc3)cc(=O)c12 | 6.05 |  |  |
| O=C(COc1cc(O)c2c(=O)cc(-c3ccccc3)oc2c1)OCc1c(-c2ccccc2)no[n+]1[O-] | 6.12 |  |  |
| CC(=O)Oc1cc(OCC(=O)OCc2ccc(OCc3c(-c4ccccc4)no[n+]3[O-])cc2)cc2oc(-c3ccccc3)cc(=O)c12 | 5.71 |  |  |
| CC(=O)Oc1cc(OCC(=O)OCc2cccc(OCc3c(-c4ccccc4)no[n+]3[O-])c2)cc2oc(-c3ccccc3)cc(=O)c12 | 5.79 | 1.89 | 4.58 |
| O=c1cc(-c2ccccc2)oc2cc(O)cc(O)c12 [CHRYSIN] | 5.11 |  | 4.20 |
| O=C(COc1cc(O)c2c(=O)cc(-c3ccccc3)oc2c1)OCc1cccc(OCc2c(-c3ccccc3)no[n+]2[O-])c1 | 6.66 |  |  |
| O=C(COc1cc(O)c2c(=O)cc(-c3ccccc3)oc2c1)OCc1ccc(OCc2c(-c3ccccc3)no[n+]2[O-])cc1 | 6.40 |  |  |
| N=C(N)NN [PIMAGEDINE] |  |  | 3.08 |
| [O-][n+]1onc(-c2ccccc2)c1CO | ≤ 5.00 |  |  |
